NTR1 ag – activates human neurotensin receptor 1; P30989; NTR1-U2OS beta-arrestin-GFP spot imaging, agonist mode; activation, % at 20 µM; 0.17% of 330,000 active; AID 493036;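 active means activation at or above 40% of the spot to cytoplasm intensity ratio, with at least 20 cells analyzed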
m5-HT2A agonist – mouse HTR2A agonism via beta-arrestin recruitment; CHO-K1 mHTR2A beta-arrestin complementation, luminescence; percent of 30 µM serotonin response; 0.66% of 360,000 active; P35363; AID 624169; activation, % at 7.6 µM;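 active means activation above a run cutoff, the mean activation of all tested compounds plus 3 SD, cut at about 14% in these data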
Target sequence (P35363 whole entry, looked up): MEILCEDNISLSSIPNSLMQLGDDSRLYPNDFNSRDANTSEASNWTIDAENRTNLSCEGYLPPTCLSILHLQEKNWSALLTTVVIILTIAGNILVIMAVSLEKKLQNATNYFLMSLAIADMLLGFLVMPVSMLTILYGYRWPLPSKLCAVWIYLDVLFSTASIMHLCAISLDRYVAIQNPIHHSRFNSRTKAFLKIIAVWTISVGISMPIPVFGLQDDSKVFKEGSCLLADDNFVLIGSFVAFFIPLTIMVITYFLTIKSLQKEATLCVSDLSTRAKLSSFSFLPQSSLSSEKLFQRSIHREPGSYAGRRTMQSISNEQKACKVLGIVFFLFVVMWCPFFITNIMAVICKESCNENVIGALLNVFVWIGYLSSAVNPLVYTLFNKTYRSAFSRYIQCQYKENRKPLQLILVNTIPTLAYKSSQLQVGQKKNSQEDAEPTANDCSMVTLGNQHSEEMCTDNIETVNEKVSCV
Hep lipid drop – modulators of hepatic lipid droplet formation | AML12 mouse hepatocytes, oleate lipid droplets, BODIPY imaging | inhibition, % at 6.5 µM | 0.4% of 240,000 active | AID 1656;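 active means lipid droplet intensity inhibited by at least 50%, with more than 500 cells counted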
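Test system: AML12 mouse liver cells; schedule: overnight exposure; technique: high-content imaging of BODIPY-stained droplets and DAPI nuclei; read-out: % inhibition of corrected integrated BODIPY droplet signal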
MC4R antagonist – blocks human MC4R cAMP signaling; P32245; 0.48% of 360,000 active; MC4R-expressing cells, MTII-stimulated cAMP, LANCE TR-FRET; inhibition, % at 6.5 µM;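 active means inhibition above its plate's cutoff, the mean of tested wells on that plate plus 3 SD, cut at about 29% in these data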
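system = U2OS cells with stable human MC4R expression | also added = Melanotan II challenge after compound preincubation | dosing = one concentration, 6.5 µM nominal | incubation = compound 30 min, challenge 1 h, detection 1 h | measured by = TR-FRET with Eu-cAMP and labeled anti-cAMP, 671 nm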
MC4R barr agon – human MC4R agonism via beta-arrestin | P32245 | U2OS MC4R beta-arrestin complementation, luminescence; percent of melanotan II response, DMSO zero | activation, % at 8.9 µM | 0.98% of 360,000 active | AID 540308;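 active means activation above a per-plate cutoff, the mean activation of sample wells on that plate plus 3 SD, cut at about 8% in these data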
PREPL inh – inhibits the human prolyl oligopeptidase-like enzyme. Q4J6C6. recombinant PREPL, fluorescence polarization activity-based probe. inhibition, % at 5.96 µM. 0.68% of 320,000 active. AID 2751; in the data active means inhibition above about 43%
OPRM1 ag – activates human mu opioid receptor in HTR2A counterscreen. shares compounds with m5-HT2A agonist. U2OS OPRM1 beta-arrestin PathHunter, luminescence; DMSO 0%, DAMGO 9.3 µM 100%. activation, % at 9.3 µM. 5.3% of 2,300 active. AID 624380;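 active means mean activation above the mean of DMSO-only wells plus 3 SD, cut at about 0.5% in these data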
HTR2A ag conf – confirmation of mouse HTR2A serotonin receptor agonists | shares compounds with m5-HT2A agonist | CHO-K1 PathHunter beta-arrestin recruitment, luminescence; DMSO 0%, 30 µM serotonin 100% | activation, % at 7.6 µM | 19% of 2,300 active | AID 624381;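 active means mean activation across triplicates above the hit threshold derived in the original primary screen, cut at about 15% in these data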
A number is an active result; n = inactive; x = no result given. Most compounds without a hit are left out; they make up all but 2.7% or so of the library.

SMILES	NTR1 ag	m5-HT2A agonist	Hep lipid drop	MC4R antagonist	MC4R barr agon	PREPL inh	OPRM1 ag	HTR2A ag conf
N#Cc1ccsc1NC(=O)C1CC(=O)N(Cc2ccccc2)C1 (stereo unspecified)	n	n	x	n	n	n	x	x
CCOC(=O)C(=Cc1ccc(F)cc1)C(=O)OCC	n	x	x	x	x	n	x	x
CCCC(=O)Nc1cccc(-c2nc3ccccc3o2)c1	n	n	n	n	n	n	x	x
C[C@@H]1CN([C@H](C)CO)S(=O)(=O)c2ccc(C#Cc3ccccc3F)cc2O[C@H]1CN(C)C(=O)c1ccc2c(c1)OCO2	x	19.9	x	n	n	x	n	31.8
O=C(COC(=O)/C=C/c1ccc(C(F)(F)F)cc1)NCC1CCCCC1	n	25	x	n	n	n	n	n
Cc1c(C(=O)NCc2cccc(C(F)(F)F)c2)sc(=O)n1Cc1ccccc1F	x	25	x	n	n	x	n	n
Cn1c(SCC(=O)NC(=O)NCc2ccccc2)nnc1C(F)(F)F	n	n	x	n	n	n	x	x
c1csc(C(c2nnnn2C2CCCCC2)N2CCN(c3nc4ccccc4s3)CC2)c1 (stereo unspecified)	x	15.2	n	n	n	x	n	n
CCOC(=O)C1CCN(S(=O)(=O)c2c(C)n(C)c(=O)n(C)c2=O)CC1	n	21	n	n	n	n	n	n
CC1CC(C)CN(C(=O)CNC(=O)c2ccc3ccccc3c2)C1 (stereo unspecified)	n	n	n	n	n	n	x	x
O=C(c1ccco1)N1CCN(CCCCOc2ccc(F)cc2)CC1	n	19	n	n	n	n	n	63
O=C(N/N=C/c1cc(Br)ccc1OC(=O)c1ccc(Br)cc1)c1ccncc1	n	n	n	n	n	n	x	x
CCOc1ccc(C(=O)CCC(=O)NCC(=O)Nc2ccc(F)c(F)c2F)cc1	x	n	x	n	n	x	x	x
COc1ccc(C(=O)OCC(=O)NCCCc2ccccc2)c(OC)c1	n	n	n	n	n	n	x	x
COc1ccc(CN2CCN(C(=O)c3ccco3)CC2)c(OC)c1OC	n	29	x	n	n	n	n	78
COc1ccc2oc(C(=O)OCC(=O)N3CCCC(C)C3)c(C)c2c1 (stereo unspecified)	n	20	x	n	n	n	n	n
OC(CN1CCNCC1)Cn1c2ccccc2c2ccccc21 (stereo unspecified)	n	18	n	n	n	n	n	n
COc1cccc(C(C(=O)NC2CCCC2)N(CCC(C)C)C(=O)CCC(=O)Nc2cc(C)on2)c1 (stereo unspecified)	n	n	n	n	n	n	x	x
CN(Cc1nc(-c2ccccc2)no1)C(=O)c1ccco1	n	16	x	n	n	n	n	n
Cn1cc(C(=O)c2ccc(Cl)cc2Cl)cc1C(=O)N/N=C(\N)COc1ccc(Cl)cc1	n	15	n	n	n	n	n	n
C=C(C)c1cccc(C(C)(C)NC(=O)Nc2ccc(C)cn2)c1	n	14.7	n	n	n	n	n	32.1
Cc1ccsc1-c1nc(CN(C)C(C2CC2)C2CC2)c(C)o1	n	n	n	n	n	n	x	x
CC(=O)C[C@@H](O)CC(=O)[C@@H]1OC(=O)CCCCCCCc2ccccc21	n	n	x	n	n	n	x	x
O=[N+]([O-])c1cccc(-c2ccc(/C=N/NC(=S)NCc3ccco3)o2)c1	n	19.9	n	n	n	n	n	n
CSc1ncccc1C(=O)OCC(=O)Nc1cccc(S(=O)(=O)N2CCOCC2)c1	n	n	x	n	n	n	x	x
SMILES	NTR1 ag	m5-HT2A agonist	Hep lipid drop	MC4R antagonist	MC4R barr agon	PREPL inh	OPRM1 ag	HTR2A ag conf
CC(CC(=O)NCCc1ccc(F)cc1)c1ccccc1 (stereo unspecified)	n	n	n	n	n	n	x	x
CCCCc1ccc(S(=O)(=O)NC(=O)C2(C)CCN2C(=O)c2cccc(F)c2)cc1 (stereo unspecified)	x	n	x	n	n	x	x	x
N#C/C=C(/N)N1CCN(c2ccc(Cl)c(Cl)c2)CC1	n	35.4	n	n	n	n	n	18.8
COc1ccc(OCC(=O)Nc2nonc2NC(=O)COc2ccc(OC)cc2)cc1	n	n	n	n	n	n	x	x
CCN(C(=O)CSc1nnc(-c2ccc(F)cc2)n1C)C1CCS(=O)(=O)C1 (stereo unspecified)	n	n	x	n	n	n	x	x
O=C(CSc1ccccn1)Nc1cccc(S(=O)(=O)N2CCCC2)c1	n	n	x	n	n	n	x	x
COc1ccccc1CNC(=O)COC(=O)Cc1ccc(Br)cc1	n	16	x	n	n	n	n	n
O=C(NCC1CCCO1)NC1CCCCC1 (stereo unspecified)	n	17	n	n	n	n	n	n
CC1CN(C(=O)CS(=O)(=O)Cc2ccc(Cl)cc2)CC(C)O1 (stereo unspecified)	n	14.7	n	n	n	n	n	n
CCCCOc1ccc(C(=O)NCC(=O)NNC(=O)C2COc3ccccc3O2)cc1 (stereo unspecified)	n	n	x	n	n	n	x	x
COC(=O)C1CCN(CC(=O)Nc2ccc3c(c2)OCCO3)CC1	n	32	x	n	n	n	n	42
CCCN1CCC(=NNc2ccc(S(=O)(=O)N3CCOCC3)cc2[N+](=O)[O-])CC1	n	17	n	n	n	n	n	n
COc1ccc(C(=O)NC(C(=O)N2CCN(C/C=C/c3ccccc3)CC2)C(C)C)cc1 (stereo unspecified)	x	n	x	n	n	x	x	x
CCc1ccc(C2CC(c3ccc(C)cc3)n3nc(N)nc3N2)cc1 (stereo unspecified)	x	n	x	n	n	x	x	x
Cn1c(NCc2ccccc2Cl)nc2ccccc21	n	19.8	x	n	n	n	n	n
Cc1cc(SCC(=O)c2cccs2)nc2c(C)cccc12	n	n	x	n	n	n	x	x
CCOc1ccc(N=Nc2c(=O)[nH]n3c(=O)c4c([nH]c23)CCCC4)cc1	n	n	n	n	n	n	x	x
CCn1c(=O)c(CCC(=O)NCC2CCCO2)c(C)c2c(C)nn(-c3ccc(C)cc3)c21 (stereo unspecified)	n	n	n	n	n	n	x	x
Cc1onc(-c2c(Cl)cccc2Cl)c1C(=O)N1CCOCC1	n	17.2	n	n	n	n	n	n

High-throughput results as filed in PubChem BioAssay.
